Consider 18 compounds from ChEMBL document CHEMBL2401640, “In search of flavivirus inhibitors: evaluation of different tritylated nucleoside analogues” (Eur J Med Chem, 2013).

pEC50: −log10 of the molar value.

Data set [1] in a line: Selectivity index, ratio of CC50 for african green monkey Vero cells to EC50 for YFV 17D. In a few lines: (§1)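 Vero-B cells (ATCC CCL-81), grown in MEM with 10% FCS, seeded at 2 x 10⁴ cells/well in 2% FCS medium and left to adhere overnight. Infected with 100 CCID₅₀ of YFV-17D vaccine strain (one passage in Vero-B), then serial compound dilutions added. After one week, fixed with ethanol and stained with methylene blue. EC₅₀ for CPE inhibition and CC₅₀ from uninfected parallel cultures, both read visually.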

The nature of data set [2]: Cytotoxicity against african green monkey Vero cells after 1 week. It counts as cell-based. Conditions: chlorocebus sabaeus. In outline:
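Vero-B cells in MEM with 2% FCS, seeded at 7 x 10³ (DENV assay) or 2 x 10⁴ (YFV assay) cells/well and left to adhere overnight. Serial compound dilutions were added without virus and incubated one week. Cells were ethanol-fixed and stained with 1% methylene blue. CC50, the concentration inhibiting cell growth by 50%, was determined visually.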

Another data set has as its system Yellow fever virus. Put plainly: Antiviral activity against YFV 17D infected in african green monkey Vero cells assessed as inhibition of virus-induced cytopathic effect after 1 week. It counts as functional, cell-based. Conditions: 168 h. In a few lines: as §1
Data set [3] is described as follows: Cytotoxicity against mosquito C6/36 cells after 1 week. As to conditions: aedes albopictus. Type of data set: cell-based.
Data set [4] can be described thus: Selectivity index, ratio of CC50 for mosquito C6/36 cells to EC50 for DENV serotype 2 NGC.
A further data set deals with dengue virus type 2. The data set can be described thus: Antiviral activity against DENV serotype 2 NGC infected in mosquito C6/36 cells assessed as inhibition of virus-induced cytopathic effect after 1 week. It counts as functional, organism-based. As to conditions: C6/36, 168 h.

As to `O=c1ccn([C@@H]2O[C@H](COC(c3ccccc3)(c3ccccc3)c3ccccc3)[C@@H](O)[C@H]2O)c(=O)[nH]1`, the “Ratio CC50/EC50” value in data set [1] was found to be 4.5; in data set [4] it was 1.67. Further, the figures for the CC50 at 168 h in data set [2] and in data set [3] were 18 µM and 10 µM, respectively. The figures for the negative-log EC50 (pEC50) in the data set with Yellow fever virus and in the data set with dengue virus type 2 were 5.40 and 5.22, respectively.

Take `O=c1ccn([C@@H]2O[C@H](COC(c3ccccc3)(c3ccccc3)c3ccccc3)[C@@H](OC(c3ccccc3)(c3ccccc3)c3ccccc3)[C@H]2O)c(=O)[nH]1`: the figures for the “Ratio CC50/EC50” value in data set [1] and in data set [4] were >85 and >5, respectively. Further, the half-maximal cytotoxic concentration (CC50) at 168 h in data set [2] is > 85 µM; in data set [3], > 10 µM. Besides, the negative-log EC50 (pEC50) is 6.00 in the data set on Yellow fever virus and 5.76 in the data set with dengue virus type 2.

With `O=c1ccn([C@@H]2O[C@H](COC(c3ccccc3)(c3ccccc3)c3ccccc3)[C@@H](O)[C@H]2OC(c2ccccc2)(c2ccccc2)c2ccccc2)c(=O)[nH]1`, the “Ratio CC50/EC50” value in data set [1] is on record as >80; in data set [4], >3. Further, the CC50 at 168 h in data set [2] and in data set [3] was > 100 µM each time. The negative-log EC50 (pEC50) is 5.92 in the data set with Yellow fever virus and 4.52 in the data set with dengue virus type 2.

As for `O=c1ccn([C@@H]2O[C@H](CO)[C@@H](O)[C@H]2OC(c2ccccc2)(c2ccccc2)c2ccccc2)c(=O)[nH]1`, in data set [1], the “Ratio CC50/EC50” value worked out at 1.4. Also, the values for the CC50 at 168 h in data set [2] and in data set [3] were 35 µM and 40 µM, respectively. Moreover, the pEC50 with Yellow fever virus is 4.60.

Regarding `O=c1ccn([C@@H]2O[C@H](CO)[C@@H](OC(c3ccccc3)(c3ccccc3)c3ccccc3)[C@H]2O)c(=O)[nH]1`, the “Ratio CC50/EC50” value in data set [1] turned out to be 1.8. In addition, the 50% cytotoxic concentration (CC50) at 168 h in data set [2] and in data set [3] was 18 µM in each case. In addition, the pEC50 in the data set with Yellow fever virus is 5.00.

For the compound `O=c1ccn([C@H]2C[C@H](OC(c3ccccc3)(c3ccccc3)c3ccccc3)[C@@H](COC(c3ccccc3)(c3ccccc3)c3ccccc3)O2)c(=O)[nH]1`, the entries for the “Ratio CC50/EC50” value in data set [1] and in data set [4] were >70 and >17, respectively. The CC50 at 168 h in data set [2] and in data set [3] was > 65 µM each time. Besides, the pEC50 in the data set with Yellow fever virus is 6.05; with dengue virus type 2, 5.43.

As to `O=c1ccn([C@H]2C[C@H](OC(c3ccccc3)(c3ccccc3)c3ccccc3)[C@@H](CO)O2)c(=O)[nH]1`, the “Ratio CC50/EC50” value in data set [1] is 2.7. In addition, the values for the 50% cytotoxic concentration (CC50) at 168 h in data set [2] and in data set [3] were 4 µM and 5 µM, respectively. For the same compound, the pEC50 in the data set with Yellow fever virus is 5.82.

For the compound `Cc1cn([C@H]2C[C@H](OC(c3ccccc3)(c3ccccc3)c3ccccc3)[C@@H](COC(c3ccccc3)(c3ccccc3)c3ccccc3)O2)c(=O)[nH]c1=O`, the “Ratio CC50/EC50” value in data set [1] was determined as 7. Also, the half-maximal cytotoxic concentration (CC50) at 168 h was 70 µM in data set [2] and 35 µM in data set [3]. Also, the pEC50 with Yellow fever virus was 5.00.

In the case of `Cc1cn([C@H]2C[C@H](O)[C@@H](COC(c3ccccc3)(c3ccccc3)c3ccccc3)O2)c(=O)[nH]c1=O`, the values for the CC50 at 168 h in data set [2] and in data set [3] were 8 µM and 4 µM, respectively.

Regarding `Cc1cn([C@H]2C[C@H](OC(c3ccccc3)(c3ccccc3)c3ccccc3)[C@@H](CO)O2)c(=O)[nH]c1=O`, in data set [1], the “Ratio CC50/EC50” value came to 1.8. Also, the 50% cytotoxic concentration (CC50) at 168 h turned out to be 18 µM in data set [2] and 10 µM in data set [3]. Also, the negative-log EC50 (pEC50) in the data set on Yellow fever virus is 5.00.

With `O=c1[nH]c(=O)n([C@@H]2O[C@H](COC(c3ccccc3)(c3ccccc3)c3ccccc3)[C@@H](O)[C@H]2O)cc1Cl`, in data set [1], the “Ratio CC50/EC50” value was 2.5. For the same compound, the half-maximal cytotoxic concentration (CC50) at 168 h in data set [2] and in data set [3] was 5 µM throughout. In the data set on Yellow fever virus, the pEC50 is 5.70.

Regarding `O=c1[nH]c(=O)n([C@@H]2O[C@H](COC(c3ccccc3)(c3ccccc3)c3ccccc3)[C@@H](OC(c3ccccc3)(c3ccccc3)c3ccccc3)[C@H]2O)cc1Cl`, the “Ratio CC50/EC50” value in data set [1] came out at 2.9. For the same compound, the CC50 at 168 h in data set [2] stood at 2 µM; in data set [3], 1 µM. Further, the negative-log EC50 (pEC50) in the data set on Yellow fever virus is 6.15.

With `O=c1[nH]c(=O)n([C@@H]2O[C@H](COC(c3ccccc3)(c3ccccc3)c3ccccc3)[C@@H](O)[C@H]2OC(c2ccccc2)(c2ccccc2)c2ccccc2)cc1Cl`, the “Ratio CC50/EC50” value in data set [1] is reported as >90; in data set [4] it was 1.75. The CC50 at 168 h is > 70 µM in data set [2] and 30 µM in data set [3]. Further, the negative-log EC50 (pEC50) in the data set with Yellow fever virus was 6.12; in the data set on dengue virus type 2, 4.77.

Take `O=c1[nH]c(=O)n([C@@H]2O[C@H](CO)[C@@H](O)[C@H]2OC(c2ccccc2)(c2ccccc2)c2ccccc2)cc1Cl`: the “Ratio CC50/EC50” value in data set [1] worked out at 2. Further, the half-maximal cytotoxic concentration (CC50) at 168 h in data set [2] and in data set [3] was 30 µM throughout. Besides, the negative logarithm of the EC50 (pEC50) in the data set on Yellow fever virus is 4.82.

For `O=c1[nH]cnc2c1ncn2[C@@H]1O[C@H](COC(c2ccccc2)(c2ccccc2)c2ccccc2)[C@@H](OC(c2ccccc2)(c2ccccc2)c2ccccc2)[C@H]1O`, the “Ratio CC50/EC50” value is recorded as >40 in data set [1] and 6.6 in data set [4]. For the same compound, the cytotoxic concentration (CC50) at 168 h in data set [2] and in data set [3] was 10 µM each time. For the same compound, the negative logarithm of the EC50 (pEC50) was > 6.40 in the data set with Yellow fever virus and 5.82 in the data set on dengue virus type 2.

As for `O=c1[nH]cnc2c1ncn2[C@@H]1O[C@H](COC(c2ccccc2)(c2ccccc2)c2ccccc2)[C@@H](O)[C@H]1OC(c1ccccc1)(c1ccccc1)c1ccccc1`, the 50% cytotoxic concentration (CC50) at 168 h in data set [2] came out at 10 µM; in data set [3] it was 6 µM.

Consider `Oc1ncnc2c1ncn2[C@@H]1O[C@H](COC(c2ccccc2)(c2ccccc2)c2ccccc2)[C@@H](O)[C@H]1O`, for which the 50% cytotoxic concentration (CC50) at 168 h in data set [2] and in data set [3] was 30 µM throughout.

On to `O=c1ccn([C@H]2C[C@H](O)[C@@H](COC(c3ccccc3)(c3ccccc3)c3ccccc3)O2)c(=O)[nH]1`, for which the “Ratio CC50/EC50” value in data set [1] is 1.7. In addition, the CC50 at 168 h in data set [2] worked out at 5 µM; in data set [3], 8 µM. The pEC50 in the data set on Yellow fever virus was 5.52.

One may read the CC50 as the concentration at which the toxic effect on the cells reaches its halfway point. What is called pEC50 is the negative decadic logarithm of the EC50, by convention in mol/L.
